From ChEMBL document CHEMBL1949601, “γ-Carbolines: a novel class of cannabinoid agonists with high aqueous solubility and restricted CNS penetration” (Bioorg Med Chem Lett, 2012)

Key:
[1] = biological target: Cannabinoid receptor 2 (Homo sapiens, UniProt P34972); assay: Binding affinity to human CB2 receptor
[2] = biological target: Cannabinoid receptor 1 (Rattus norvegicus, UniProt P20272); assay: Agonist activity at CB1 receptor in rat brain tissue; assay type: functional, tissue-based
[3] = biological target: Prostaglandin G/H synthase 1 (Homo sapiens) (UniProt P23219); assay: Activity at human COX1 receptor at 10 uM
[4] = biological target: MAO-A (Homo sapiens, UniProt P21397); assay: Activity at human MAO-A receptor at 10 uM; settings: read-out: Activity
[5] = biological target: Mitogen-activated protein kinase 1 (Mus musculus) (UniProt P63085); assay: Activity at mouse ERK2 receptor at 10 uM
[6] = biological target: Protein kinase C alpha type (Homo sapiens) (UniProt P17252); assay: Activity at human PKCalpha at 10 uM
[7] = biological target: Alpha-2A adrenergic receptor (Homo sapiens) (UniProt P08913); assay: Activity at human alpha2a adrenergic receptor at 10 uM
[8] = biological target: Beta-1 adrenergic receptor (Homo sapiens) (UniProt P08588); assay: Activity at human beta1 adrenergic receptor at 10 uM
[9] = biological target: Estrogen receptor (Homo sapiens) (UniProt P03372); assay: Activity at human ERalpha receptor at 10 uM
[10] = species on record: Rattus norvegicus; assay: Activity at rat GABAa receptor at 10 uM
[11] = biological target: Histamine H1 receptor (Homo sapiens) (UniProt P35367); assay: Activity at human histamine H1 receptor at 10 uM
[12] = biological target: Muscarinic acetylcholine receptor M2 (Homo sapiens) (UniProt P08172); assay: Activity at human M2 receptor at 10 uM
[13] = biological target: 5-hydroxytryptamine receptor 2A (Homo sapiens) (UniProt P28223); assay: Activity at 5-HT2a receptor at 10 uM
[14] = biological target: Sodium-dependent noradrenaline transporter (Homo sapiens) (UniProt P23975); assay: Activity at human NET receptor at 10 uM
[15] = Activity at Nav site2 receptor at 10 uM
[16] = biological target: Adenosine receptor A2a (Homo sapiens) (UniProt P29274); assay: Activity at human A2a receptor at 10 uM
[17] = biological target: Type-1 angiotensin II receptor (Homo sapiens) (UniProt P30556); assay: Activity at human AT1 receptor at 10 uM
[18] = biological target: Bombesin receptor subtype-3 (Homo sapiens) (UniProt P32247); assay: Activity at human BRS3 at 10 uM
[19] = biological target: C-C chemokine receptor type 5 (Homo sapiens) (UniProt P51681); assay: Activity at human CCR5 at 10 uM
[20] = biological target: Calcitonin gene-related peptide type 1 receptor (Homo sapiens) (UniProt Q16602); assay: Activity at human CGRP receptor at 10 uM
[21] = biological target: Corticotropin-releasing factor receptor 1 (Homo sapiens) (UniProt P34998); assay: Activity at human CRF1 receptor at 10 uM
[22] = biological target: C-X-C chemokine receptor type 2 (Homo sapiens) (UniProt P25025); assay: Activity at human CXCR2 receptor at 10 uM
[23] = biological target: C-X-C chemokine receptor type 6 (Homo sapiens) (UniProt O00574); assay: Activity at human CXCR6 receptor at 10 uM
[24] = biological target: Endothelin-1 receptor (Homo sapiens) (UniProt P25101); assay: Activity at human ETA receptor at 10 uM
[25] = biological target: fMet-Leu-Phe receptor (Homo sapiens) (UniProt P21462); assay: Activity at human FPR1 receptor at 10 uM
[26] = biological target: Melanocortin receptor 4 (Homo sapiens) (UniProt P32245); assay: Activity at human MC4 receptor at 10 uM
[27] = biological target: Melanin-concentrating hormone receptor 1 (Homo sapiens) (UniProt Q99705); assay: Activity at human MCH1 receptor at 10 uM
[28] = biological target: Muscarinic acetylcholine receptor M4 (Homo sapiens) (UniProt P08173); assay: Activity at human M4 receptor at 10 uM
[29] = biological target: Neuromedin-K receptor (Homo sapiens) (UniProt P29371); assay: Activity at human NK3 receptor at 10 uM
[30] = biological target: Motilin receptor (Homo sapiens) (UniProt O43193); assay: Activity at human Mtl receptor at 10 uM
[31] = biological target: Somatostatin receptor type 4 (Homo sapiens) (UniProt P31391); assay: Activity at human SST4 receptor at 10 uM
[32] = biological target: Vasopressin V1b receptor (Homo sapiens) (UniProt P47901); assay: Activity at human V1B receptor at 10 uM
[33] = biological target: Adenosine receptor A3 (Rattus norvegicus) (UniProt P28647); assay: Activity at rat A3 receptor at 10 uM
[34] = biological target: Pyroglutamylated RF-amide peptide receptor (Rattus norvegicus) (UniProt P83858); assay: Activity at rat GPR103 receptor at 10 uM
[35] = biological target: Prokineticin-2 (Rattus norvegicus) (UniProt Q8R413); assay: Activity at rat PK2 receptor at 10 uM
[36] = biological target: N-formyl peptide receptor 2 (Homo sapiens) (UniProt P25090); assay: Activity at human FPRL1 receptor at 10 uM
[37] = biological target: Urotensin-2 receptor (Mus musculus) (UniProt Q8VIH9); assay: Activity at mouse UT2 receptor at 10 uM
[38] = biological target: Delta-type opioid receptor (Homo sapiens, UniProt P41143); assay: Inhibition of human DOR
[39] = biological target: Mu-type opioid receptor (Homo sapiens, UniProt P35372); assay: Inhibition of human MOR
[40] = biological target: Kappa-type opioid receptor (Homo sapiens, UniProt P41145); assay: Inhibition of human KOR
[41] = Apparent permeability across human Caco2 cells; assay type: ADME, cell-based; settings: Caco-2
[42] = Ratio of drug uptake in brain to plasma of Sprague-Dawley rat at 1 mg/kg, sc; assay type: ADME, organism-based; parameters: dose 1 mg/kg, route subcutaneous; settings: read-out: BPR
[43] = Metabolic stability in human liver microsomes; assay type: ADME, Microsome; settings: read-out: Stability
[44] = Clearance in iv dosed Sprague-Dawley rat; assay type: ADME, organism-based; settings: in vivo
[45] = biological target: Cytochrome P450 2C9 (Homo sapiens, UniProt P11712); assay: Inhibition of CYP2C9; assay type: ADME
[46] = biological target: Cytochrome P450 2C19 (Homo sapiens, UniProt P33261); assay: Inhibition of CYP2C19; assay type: ADME
[47] = biological target: Cytochrome P450 3A4 (Homo sapiens, UniProt P08684); assay: Inhibition of CYP3A4; assay type: ADME
[48] = biological target: Cannabinoid receptor 1 (Mus musculus, UniProt P47746); assay: Agonist activity at CB1 receptor in field-stimulated mouse vas deferens; assay type: functional, tissue-based
How it was run: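 Isolated mouse vas deferens under electrical field stimulation, used as an intact tissue assay of CB1 agonism at the native receptor.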

[49] = test system: Brain; assay: Drug uptake in brain of Sprague-Dawley rat at 0.35 to 1.4 mg/kg, sc; assay type: ADME, organism-based; parameters: dose 0.35-1.4 mg/kg, route subcutaneous; settings: in vivo, read-out: Drug uptake
How it was run: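 Rats dosed sc at 0.35, 0.70 and 1.4 mg/kg in carrageenan model; brain homogenised, protein precipitated with ACN, centrifuged 9000g 30 min at 4 °C, measured by reversed-phase LC–MS/MS against serial-dilution calibration curve; brain corrected for 2% blood contamination.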

Prokineticin-2 (Rattus norvegicus), sequence (Q8R413 whole entry): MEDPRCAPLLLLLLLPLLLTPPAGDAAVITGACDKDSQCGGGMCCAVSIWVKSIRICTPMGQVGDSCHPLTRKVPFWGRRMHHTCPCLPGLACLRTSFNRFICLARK
Muscarinic acetylcholine receptor M2 (Homo sapiens), sequence (P08172 whole entry): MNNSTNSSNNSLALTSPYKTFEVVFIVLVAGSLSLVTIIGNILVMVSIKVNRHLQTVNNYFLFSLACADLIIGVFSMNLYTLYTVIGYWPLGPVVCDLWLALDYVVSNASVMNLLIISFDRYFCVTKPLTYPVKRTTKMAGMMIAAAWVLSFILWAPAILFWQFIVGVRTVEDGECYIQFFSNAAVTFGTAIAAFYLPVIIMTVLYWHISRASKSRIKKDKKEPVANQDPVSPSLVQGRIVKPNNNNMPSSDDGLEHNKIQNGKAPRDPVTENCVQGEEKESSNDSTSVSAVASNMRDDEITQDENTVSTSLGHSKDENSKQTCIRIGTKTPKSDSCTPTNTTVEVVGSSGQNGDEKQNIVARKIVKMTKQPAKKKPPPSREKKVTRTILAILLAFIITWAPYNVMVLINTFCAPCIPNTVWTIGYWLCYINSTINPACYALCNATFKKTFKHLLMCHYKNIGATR
Muscarinic acetylcholine receptor M4 (Homo sapiens), sequence (P08173 whole entry): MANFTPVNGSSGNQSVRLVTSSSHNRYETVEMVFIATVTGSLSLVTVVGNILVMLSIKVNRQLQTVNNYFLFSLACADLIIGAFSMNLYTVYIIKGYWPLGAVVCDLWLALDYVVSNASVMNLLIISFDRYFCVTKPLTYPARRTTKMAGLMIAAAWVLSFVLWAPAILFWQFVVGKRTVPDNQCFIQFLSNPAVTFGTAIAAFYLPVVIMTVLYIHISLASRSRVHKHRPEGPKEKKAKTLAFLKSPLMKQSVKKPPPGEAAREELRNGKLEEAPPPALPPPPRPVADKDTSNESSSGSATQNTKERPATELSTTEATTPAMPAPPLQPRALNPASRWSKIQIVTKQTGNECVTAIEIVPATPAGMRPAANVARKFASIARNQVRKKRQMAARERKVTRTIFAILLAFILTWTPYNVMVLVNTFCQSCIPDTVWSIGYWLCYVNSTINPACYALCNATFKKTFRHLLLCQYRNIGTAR
Melanin-concentrating hormone receptor 1 (Homo sapiens), sequence (Q99705 whole entry): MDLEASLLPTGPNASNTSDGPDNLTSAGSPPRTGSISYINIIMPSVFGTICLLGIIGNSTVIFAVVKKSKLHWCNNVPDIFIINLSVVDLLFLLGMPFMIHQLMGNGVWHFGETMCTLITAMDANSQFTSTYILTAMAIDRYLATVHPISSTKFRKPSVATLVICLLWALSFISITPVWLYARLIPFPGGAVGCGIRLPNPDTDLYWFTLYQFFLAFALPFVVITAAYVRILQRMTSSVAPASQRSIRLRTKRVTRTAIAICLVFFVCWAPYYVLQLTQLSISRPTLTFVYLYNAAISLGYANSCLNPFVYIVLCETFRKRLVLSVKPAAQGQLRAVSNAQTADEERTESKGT
Cytochrome P450 2C19, sequence (P33261 whole entry): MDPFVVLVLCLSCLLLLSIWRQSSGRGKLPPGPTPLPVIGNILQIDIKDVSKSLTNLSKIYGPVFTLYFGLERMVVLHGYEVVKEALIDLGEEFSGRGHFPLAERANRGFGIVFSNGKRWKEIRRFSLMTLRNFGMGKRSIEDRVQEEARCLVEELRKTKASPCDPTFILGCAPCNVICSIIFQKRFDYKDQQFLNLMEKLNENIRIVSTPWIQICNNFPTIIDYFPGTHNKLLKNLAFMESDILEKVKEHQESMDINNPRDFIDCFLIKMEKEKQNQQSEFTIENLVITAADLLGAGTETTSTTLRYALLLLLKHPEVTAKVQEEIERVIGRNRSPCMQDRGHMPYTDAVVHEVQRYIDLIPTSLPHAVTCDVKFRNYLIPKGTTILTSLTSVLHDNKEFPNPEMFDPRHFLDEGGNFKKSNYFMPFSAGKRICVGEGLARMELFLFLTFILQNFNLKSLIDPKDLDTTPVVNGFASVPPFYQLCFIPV
Estrogen receptor (Homo sapiens), sequence (P03372 whole entry): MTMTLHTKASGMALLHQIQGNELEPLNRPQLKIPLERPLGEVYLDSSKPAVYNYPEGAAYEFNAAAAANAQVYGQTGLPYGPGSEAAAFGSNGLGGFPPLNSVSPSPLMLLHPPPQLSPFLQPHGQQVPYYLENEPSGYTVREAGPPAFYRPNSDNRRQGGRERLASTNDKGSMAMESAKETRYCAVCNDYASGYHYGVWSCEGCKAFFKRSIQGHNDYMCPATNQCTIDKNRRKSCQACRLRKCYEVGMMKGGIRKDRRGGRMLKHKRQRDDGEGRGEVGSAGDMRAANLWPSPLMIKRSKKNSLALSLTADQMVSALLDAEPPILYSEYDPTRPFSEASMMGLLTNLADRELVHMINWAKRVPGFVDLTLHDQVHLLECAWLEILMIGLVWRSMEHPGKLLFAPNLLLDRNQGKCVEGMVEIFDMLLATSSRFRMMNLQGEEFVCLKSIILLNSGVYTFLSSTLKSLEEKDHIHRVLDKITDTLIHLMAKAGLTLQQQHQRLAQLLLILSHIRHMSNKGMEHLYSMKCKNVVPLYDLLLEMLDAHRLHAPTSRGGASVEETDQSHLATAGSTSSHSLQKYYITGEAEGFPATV
Kappa-type opioid receptor, sequence (P41145 whole entry): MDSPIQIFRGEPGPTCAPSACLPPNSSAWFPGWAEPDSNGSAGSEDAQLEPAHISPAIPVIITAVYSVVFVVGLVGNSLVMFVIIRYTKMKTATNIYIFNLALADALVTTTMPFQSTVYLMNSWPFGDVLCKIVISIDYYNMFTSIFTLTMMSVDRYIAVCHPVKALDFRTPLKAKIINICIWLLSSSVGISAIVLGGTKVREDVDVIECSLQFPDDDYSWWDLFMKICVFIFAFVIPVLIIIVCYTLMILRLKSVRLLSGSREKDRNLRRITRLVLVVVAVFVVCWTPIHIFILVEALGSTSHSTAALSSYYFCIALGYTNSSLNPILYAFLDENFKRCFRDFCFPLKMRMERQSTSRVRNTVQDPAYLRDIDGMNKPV
Melanocortin receptor 4 (Homo sapiens), sequence (P32245 whole entry): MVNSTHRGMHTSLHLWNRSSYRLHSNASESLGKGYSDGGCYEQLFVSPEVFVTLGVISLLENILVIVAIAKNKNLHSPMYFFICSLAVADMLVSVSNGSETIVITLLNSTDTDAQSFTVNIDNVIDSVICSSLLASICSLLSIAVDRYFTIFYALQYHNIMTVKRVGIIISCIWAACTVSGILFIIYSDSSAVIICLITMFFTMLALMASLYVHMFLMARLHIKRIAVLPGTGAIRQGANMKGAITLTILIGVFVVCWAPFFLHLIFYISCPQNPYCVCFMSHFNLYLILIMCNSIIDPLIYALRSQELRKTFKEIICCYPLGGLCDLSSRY
Type-1 angiotensin II receptor (Homo sapiens), sequence (P30556 whole entry): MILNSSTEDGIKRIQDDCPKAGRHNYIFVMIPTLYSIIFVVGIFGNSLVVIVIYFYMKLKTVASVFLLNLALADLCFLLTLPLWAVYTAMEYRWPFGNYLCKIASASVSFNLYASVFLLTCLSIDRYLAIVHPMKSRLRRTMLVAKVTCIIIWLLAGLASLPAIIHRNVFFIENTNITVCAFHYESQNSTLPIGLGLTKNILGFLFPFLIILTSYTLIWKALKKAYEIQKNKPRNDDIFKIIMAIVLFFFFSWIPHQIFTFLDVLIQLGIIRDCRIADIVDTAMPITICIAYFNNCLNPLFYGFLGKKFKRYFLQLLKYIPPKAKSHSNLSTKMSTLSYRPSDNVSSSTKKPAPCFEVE
C-X-C chemokine receptor type 6 (Homo sapiens), sequence (O00574 whole entry, looked up): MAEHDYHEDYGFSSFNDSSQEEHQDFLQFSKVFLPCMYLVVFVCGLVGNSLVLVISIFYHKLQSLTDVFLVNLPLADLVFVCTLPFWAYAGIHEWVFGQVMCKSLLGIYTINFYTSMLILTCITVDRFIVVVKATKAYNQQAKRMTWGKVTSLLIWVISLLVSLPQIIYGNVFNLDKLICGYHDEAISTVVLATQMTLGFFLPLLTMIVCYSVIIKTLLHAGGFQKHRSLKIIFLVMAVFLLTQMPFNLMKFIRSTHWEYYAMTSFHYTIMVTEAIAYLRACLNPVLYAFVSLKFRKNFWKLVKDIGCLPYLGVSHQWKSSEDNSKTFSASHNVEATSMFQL
Pyroglutamylated RF-amide peptide receptor (Rattus norvegicus), sequence (P83858 whole entry): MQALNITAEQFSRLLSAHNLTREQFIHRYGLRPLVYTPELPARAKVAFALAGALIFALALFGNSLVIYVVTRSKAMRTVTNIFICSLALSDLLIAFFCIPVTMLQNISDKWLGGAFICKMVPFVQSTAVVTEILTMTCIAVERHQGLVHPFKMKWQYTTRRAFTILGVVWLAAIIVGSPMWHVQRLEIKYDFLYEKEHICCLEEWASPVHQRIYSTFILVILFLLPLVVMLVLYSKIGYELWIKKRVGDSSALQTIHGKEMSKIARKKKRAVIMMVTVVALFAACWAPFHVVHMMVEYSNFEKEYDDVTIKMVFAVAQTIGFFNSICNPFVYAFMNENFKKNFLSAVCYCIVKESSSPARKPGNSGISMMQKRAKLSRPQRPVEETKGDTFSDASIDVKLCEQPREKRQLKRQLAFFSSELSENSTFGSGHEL
Beta-1 adrenergic receptor (Homo sapiens), sequence (P08588 whole entry, looked up): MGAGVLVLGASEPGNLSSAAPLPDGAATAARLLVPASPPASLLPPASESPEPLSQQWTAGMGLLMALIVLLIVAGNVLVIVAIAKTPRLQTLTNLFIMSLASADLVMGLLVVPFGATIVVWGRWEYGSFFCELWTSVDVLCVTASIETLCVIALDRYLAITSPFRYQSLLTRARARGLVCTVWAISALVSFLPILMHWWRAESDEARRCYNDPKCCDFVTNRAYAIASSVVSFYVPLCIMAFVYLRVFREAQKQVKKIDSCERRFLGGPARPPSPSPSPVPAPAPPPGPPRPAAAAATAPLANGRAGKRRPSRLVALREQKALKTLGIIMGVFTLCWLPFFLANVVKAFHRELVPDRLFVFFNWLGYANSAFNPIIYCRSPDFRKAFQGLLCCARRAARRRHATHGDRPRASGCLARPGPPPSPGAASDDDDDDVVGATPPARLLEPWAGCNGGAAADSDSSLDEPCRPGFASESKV

CCS(=O)(=O)n1c2c(c3cc(C(=O)N4CCC(C)CC4)ccc31)CN(C1CCOCC1)CC2
< 50%: Activity [3] | activity at 10 µM [4] | Activity [5] | Activity [6] | Activity [7] | Activity [8] | Activity [9] | Activity [10] | Activity [11] | Activity [12] | Activity [13] | Activity [14] | Activity [15] | Activity [16] | Activity [17] | Activity [18] | Activity [19] | Activity [20] | Activity [21] | Activity [22] | Activity [23] | Activity [24] | Activity [25] | Activity [26] | Activity [27] | Activity [28] | Activity [29] | Activity [30] | Activity [31] | Activity [32] | Activity [33] | Activity [34] | Activity [35] | Activity [36] | Activity [37]
> 10 µM: IC50 [38] | IC50 [39] | IC50 [40]
28 mL/min/kg: clearance [44]
13 ×10⁻⁶ cm/s: Papp [41]
> 20 µM: IC50 [45] | IC50 [46] | IC50 [47]
52 µL/min/mg: microsomal CLint [43]
10 nM: concentration [49]
0.0019 µM: IC50 [48]
0.009 µM: Ki [1]
0.07: Kp [42]
0.085 µM: EC50 [2]
